Source: ChEMBL document CHEMBL5712922, “Synergistic effects of type I PRMT and PARP inhibitors against non-small cell lung cancer cells” (Clin Epigenetics, 2021)
Where a name gives a salt, the structure may show the parent alone. The source made the active and inactive calls. No cut-off for these calls is given here.

Tests used:
A549 [1] = assay: Antiproliferative against human A549 cells expressing MTAP clone 1 assessed as […] treated for 7 days with replenishment of medium for every 48 hrs by MTT assay (reference value: 4.4 uM); assay type: functional, cell-based
How it was run: (§1)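 Parental, empty-vector (pLoc) or MTAP-re-expressing lentiviral clone cells (blasticidin 3 µg/ml selected) seeded day 0; MS023 (0.2–2 μM final) and/or BMN-673 (0.3–50 nM final) or DMSO added after 16 h, replenished with medium every 48 h. Day 7: MTT reagent 3 h at 37 °C, solvent, absorbance 590 nm; triplicates; percent death = 1 − (treated/DMSO).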

A549 [2] = assay: Antiproliferative against human A549 cells assessed as reduction in cell viability at 16.5 uM for 24 hrs relative to control; assay type: functional
How it was run: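 A549 cells exposed to MS023 for 24 h in dose–response; viability read by flow cytometry with Viacount dye reagent distinguishing viable, pre-apoptotic and dead cells.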

A549 [3] = assay: Antiproliferative against human A549 cells expressing MTAP clone 2 assessed as […] treated for 7 days with replenishment of medium for every 48 hrs by MTT assay (reference value: 4.4 uM); assay type: functional, cell-based
SK-LU-1 [4] = assay: Antiproliferative against human SK-LU-1 cells expressing MTAP clone 1 assessed as […] treated for 7 days with replenishment of medium for every 48 hrs by MTT assay (reference value: 16.3 uM); assay type: functional, cell-based
SK-LU-1 [5] = assay: Antiproliferative against human SK-LU-1 cells expressing MTAP clone 2 assessed as […] treated for 7 days with replenishment of medium for every 48 hrs by MTT assay (reference value: 16.3 uM); assay type: functional, cell-based
HCC4006 [6] = assay: Antiproliferative against human HCC4006 cells expressing MTAP clone 1 assessed as […] treated for 7 days with replenishment of medium for every 48 hrs by MTT assay (reference value: 0.24 uM); assay type: functional, cell-based; how it was run: as §1
HCC4006 [7] = assay: Antiproliferative against human HCC4006 cells expressing MTAP clone 2 assessed as […] treated for 7 days with replenishment of medium for every 48 hrs by MTT assay (reference value: 0.24 uM); assay type: functional, cell-based; how it was run: as §1
A549 [8] = assay: Induction of DNA damage in human A549 cells at 2 uM for 7 days by gamma-H2AX analysis; assay type: functional, cell-based; conditions: time 7.0 day
How it was run: (§2)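 A549 cells grown on coverslips under MTT treatment conditions (inhibitors replenished every 48 h) for 7 days with MS023 (0.2–2 µM) and/or BMN-673 (50 nM); fixed in 4% paraformaldehyde, Triton-permeabilized, stained with anti-γ-H2AX (1:1000, 16 h, 4 °C) and Alexa488 secondary, DAPI counterstain. ≥200 cells imaged; fraction with >5 foci reported; unpaired t tests.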

A549 [9] = assay: Induction of DNA damage in human A549 cells assessed as increase in stained cells at 0.2 uM for 7 days by gamma-H2AX analysis (reference value: 3.9%); assay type: functional; conditions: time 7 day; how it was run: as §2
A549 [10] = assay: Induction of DNA damage in human A549 cells assessed as increase in stained cells at 2 uM for 7 days by gamma-H2AX analysis (reference value: 3.9%); assay type: functional; conditions: time 7 day; how it was run: as §2
A549 [11] = assay: Synergistic antiproliferative activity against human A549 cells pretreated with MS023 for 24 hrs followed by compound addition at 10 uM measured after for 24 hrs relative to control; assay type: functional
How it was run: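 A549 seeded 20K/well; next day 16.5 μM MS023 or DMSO for 24 h, then 181 epigenetic library drugs at 10 μM for 24 h. Viability by Viacount flow cytometry after trypsinization; heat-killed well as total death control. Synergy Index = (monotherapy viability × MS023 viability effect)/combination viability; also synergy percentage (1 − 1/SI)×100.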

A549 [12] = assay: Antiproliferative against human A549 cells assessed as viable cells pretreated with MS023 for 24 hrs followed by compound addition at 10 uM measured after for 24 hrs relative to control; conditions: A549, 24 h, read-out: Activity
A549 [13] = assay: Antiproliferative against human A549 cells expressing MTAP clone 1 assessed as […] treated at 25 to 50 nM for 7 days in presence of MS023 with replenishment of medium for every 48 hrs by MTT assay relative to control; assay type: functional; parameters: scale not given: the % may be the effect or the level left; conditions: dose 25-50 nM, time 7 day
A549 [14] = assay: Antiproliferative against human A549 cells expressing MTAP clone 2 assessed as […] treated at 25 to 50 nM for 7 days in presence of MS023 with replenishment of medium for every 48 hrs by MTT assay relative to control; assay type: functional; parameters: scale not given: the % may be the effect or the level left; conditions: dose 25-50 nM, time 7 day
A549 [15] = assay: Induction of cell death in human A549 cells at 0.3 nM in presence of 2 uM MS023 by viacount reagent based analysis; assay type: functional
A549 [16] = assay: Induction of cell death in human A549 cells assessed as bliss energy score at 0.3 nM in presence of EPZ 15666 by viacount reagent based analysis; assay type: functional
A549 [17] = assay: Induction of cell death in human A549 cells assessed as bliss energy score at 0.3 nM in presence of GSK 591 by viacount reagent based analysis; assay type: functional
A549 [18] = assay: Induction of DNA damage in human A549 cells at 50 nM for 7 days by gamma-H2AX analysis; assay type: functional, cell-based; conditions: time 7.0 day; how it was run: as §2
A549 [19] = assay: Induction of DNA damage in human A549 cells at 50 nM in presence of MS023 for 7 days by gamma-H2AX analysis; assay type: functional, cell-based; conditions: time 7.0 day; how it was run: as §2
A549 [20] = assay: Induction of DNA damage in human A549 cells assessed as increase in stained cells at 1 nM for 7 days by gamma-H2AX analysis (reference value: 3.9%); assay type: functional; conditions: time 7 day
A549 [21] = assay: Induction of DNA damage in human A549 cells assessed as increase in stained cells at 50 nM for 7 days by gamma-H2AX analysis (reference value: 3.9%); assay type: functional; conditions: time 7 day; how it was run: as §2
A549 [22] = assay: Induction of DNA damage in human A549 cells assessed as increase in stained cells at 50 nM for 7 days in presence of MS023 by gamma-H2AX analysis (reference value: 3.9%); assay type: functional; conditions: time 7 day; how it was run: as §2
PEO1 [23] = assay: Antiproliferative activity against BRCA2 deficient human PEO1 cells at 3.75 to 60 nM; assay type: functional, cell-based; conditions: dose 3.75-60 nM
How it was run: (§3)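 PEO1 and PEO4 ovarian cells seeded 3,000/well; treated one day after plating with MS023 and/or BMN-673 or DMSO vehicle, medium with inhibitors replenished every 48 h. Six days after first treatment, nuclei stained with Hoechst 33342 (10 µg/ml final, 30 min) and counted by plate imaging; counts normalized to DMSO wells. Combination effect expressed as Bliss score.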

PEO1 [24] = assay: Antiproliferative activity against BRCA2 deficient human PEO1 cells at 3.75 to 60 nM in presence of MS023; assay type: functional, cell-based; conditions: dose 3.75-60 nM; how it was run: as §3
PEO4 [25] = assay: Antiproliferative activity against human PEO4 cells expressing BRCA2 mutant at 3.75 to 60 nM; assay type: functional, cell-based; conditions: dose 3.75-60 nM; how it was run: as §3
PEO4 [26] = assay: Antiproliferative activity against human PEO4 cells expressing BRCA2 mutant at 3.75 to 60 nM in presence of MS023; assay type: functional, cell-based; conditions: dose 3.75-60 nM; how it was run: as §3
[27] = Antiproliferative activity against human PEO4 cells expressing BRCA2 mutant assessed as bliss energy score at 3.75 to 60 nM in presence of MS023; assay type: functional; conditions: dose 3.75-60 nM; how it was run: as §3
PEO1 [28] = assay: Antiproliferative activity against BRCA2 deficient human PEO1 cells assessed as bliss energy score at 3.75 to 60 nM in presence of MS023; assay type: functional; conditions: dose 3.75-60 nM; how it was run: as §3
A549 [29] = assay: Antiproliferative against human A549 cells assessed as killed cells at 0.3 nM treated for 7 days in presence of MS023 with replenishment of medium for every 48 hrs by MTT assay relative to control; conditions: time 7 day

## CC(C)Oc1ccc(-c2c[nH]cc2CN(C)CCN)cc1
A549 [1]
  IC50: 5.1 µM
A549 [2]
  Activity: 23%
A549 [3]
  IC50: 13.4 µM
SK-LU-1 [4]
  IC50: 36.7 µM
SK-LU-1 [5]
  IC50: 41 µM
HCC4006 [6]
  IC50: 0.47 µM
HCC4006 [7]
  IC50: 0.56 µM
A549 [8]
  Activity: Active
A549 [9]
  Activity: 19.6%
A549 [10]
  Activity: 27.6%

## Cc1ccc(S(=O)(=O)O)cc1.NC(=O)c1cccc2cn(-c3ccc([C@@H]4CCCNC4)cc3)nc12
A549 [11]
  Activity: 11%
A549 [12]
  viability at 10 µM: 54.2%

## COC1CCN(C(=O)c2cc(Cc3n[nH]c(=O)c4ccccc34)ccc2F)CC1 [AZD2461]
A549 [11]
  Activity: 67%
A549 [12]
  viability at 10 µM: 54.2%

## NC(=O)c1ccc(I)c([N+](=O)[O-])c1 [INIPARIB]
A549 [11]
  Activity: 15%
A549 [12]
  viability at 10 µM: 54.2%

## O=C(c1cc(Cc2n[nH]c(=O)c3ccccc23)ccc1F)N1CCN(C(=O)C2CC2)CC1 [OLAPARIB]
A549 [11]
  Activity: 48%
A549 [12]
  viability at 10 µM: 54.2%

## CN(C)CC(=O)Nc1ccc2[nH]c(=O)c3ccccc3c2c1.Cl [PJ34]
A549 [11]
  Activity: 21%
A549 [12]
  viability at 10 µM: 54.2%

## CNCc1ccc(-c2[nH]c3cc(F)cc4c3c2CCNC4=O)cc1 [RUCAPARIB]
A549 [11]
  Activity: 24%
A549 [12]
  viability at 10 µM: 54.2%

## CCS(=O)(=O)c1cccc(-c2cc(C(=O)NC3CCN(C)CC3)c(C)c3[nH]c4ncc(C)cc4c23)c1 [TAK-901]
A549 [12]
  viability at 10 µM: 54.2%

## Cn1ncnc1[C@H]1c2n[nH]c(=O)c3cc(F)cc(c23)N[C@@H]1c1ccc(F)cc1 [TALAZOPARIB]
A549 [13]
  Activity: 50%
A549 [14]
  Activity: 50%
A549 [15]
  Activity: Active
A549 [16]
  Activity: 13.506
A549 [17]
  Activity: 19.892
A549 [18]
  Activity: Active
A549 [19]
  Activity: Active
A549 [20]
  Activity: 24.8%
A549 [21]
  Activity: 40.4%
A549 [22]
  Activity: 69.5%
PEO1 [23]
  Activity: Active
PEO1 [24]
  Activity: Active
PEO4 [25]
  Activity: inactive
PEO4 [26]
  Activity: Active
[27]
  Activity: 21.64
PEO1 [28]
  Activity: 17.98
A549 [29]
  Activity: >80%

## O=C(O)C(O)C(O)C(=O)O (stereo not given) [TARTARIC ACID]
A549 [12]
  viability at 10 µM: 54.2%

## C[C@@H]1CCN(C(=O)CC#N)C[C@@H]1N(C)c1ncnc2[nH]ccc12 [TOFACITINIB]
A549 [12]
  viability at 10 µM: 54.2%

## N[C@@H]1C[C@H]1c1ccccc1 [TRANYLCYPROMINE HYDROCHLORIDE]
A549 [12]
  viability at 10 µM: 54.2%

## CC(/C=C/C(=O)NO)=C\[C@@H](C)C(=O)c1ccc(N(C)C)cc1 [TRICHOSTATIN]
A549 [12]
  viability at 10 µM: 54.2%

## CCCC(CCC)C(=O)O [VALPROIC ACID]
A549 [12]
  viability at 10 µM: 54.2%

## C[C@]1(c2nc3c(C(N)=O)cccc3[nH]2)CCCN1 [VELIPARIB]
A549 [11]
  Activity: 98%
A549 [12]
  viability at 10 µM: 54.2%

## O=C(CCCCCCC(=O)Nc1ccccc1)NO [VORINOSTAT]
A549 [12]
  viability at 10 µM: 54.2%

## C[C@H](NC(=O)/C(C#N)=C/c1cccc(Br)n1)c1ccccc1 [WP 1066]
A549 [12]
  viability at 10 µM: 54.2%

## O=c1ncccn1[C@@H]1O[C@H](CO)[C@@H](O)[C@H]1O [ZEBULARINE]
A549 [12]
  viability at 10 µM: 54.2%
